STAT1 blocker – reduces IFN-gamma driven STAT1 reporter signal | inhibition, % at 5.5 µM | NIH 3T3 STAT1-luciferase reporter, luminescence | 0.35% of 200,000 active;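 active = inhibition above a set limit, the mean inhibition across all tested compounds plus 3 SD, cut at about 34% in these data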;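 also: 0% = IFN-gamma with DMSO and 100% = IFN-gamma with 300 µM nifuroxazide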
STAT3 blocker – inhibitors of IL-6 induced STAT3 signaling. U3A cells, IL-6 STAT3-luciferase reporter, luminescence; host cell line lacks STAT1. inhibition, % at 5.5 µM. 0.89% of 190,000 active;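 active = inhibition above the mean inhibition across all screened compounds plus 3 SD, cut at about 44% in these data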;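 also: 0% = DMSO only wells and 100% = 100 µM nifuroxazide control wells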
STAT3 act-1 – increases IL-6 driven STAT3 reporter signal. U3A cells, IL-6 STAT3-luciferase reporter, luminescence; 100% = signal with IL-6 EC80 alone. activation (% of control), % at 5.6 µM. AID 871. 0.91% of 190,000 active;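 active = activation above the screen-wide mean of compound activation plus 3 SD, cut at about 130% in these data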;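 also: 0% = background luminescence of wells with medium and substrate only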
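Assay system – human STAT1-deficient U3A cells with stable STAT3-luciferase reporter · Also added – IL-6 (33 ng/mL) · Schedule – compound 1 h, then IL-6 6 h at 37 °C · Technique – reporter luminescence signal · Evaluation – % activation versus median of IL-6-stimulated wells · Benchmarks – IL-6-only wells as 100% reference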
STAT1 act-1 – increases IFN-gamma driven STAT1 reporter signal; NIH 3T3 STAT1-luciferase reporter, luminescence; 100% = IFN-gamma alone, no compound; AID 932; 2.6% of 200,000 active; activation (% of control), % at 5.5 µM;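 active = activation above the screen-wide mean activation plus 3 SD, cut at about 130% in these data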;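 also: raw ratio to IFN-gamma control signal so 100% means no change and 0% no light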
STAT3 act-2 – STAT3 activation, confirmation assay; shares compounds with STAT3 act-1; U3A STAT3-luciferase reporter, IL-6 potentiation, luminescence; U3A cells lack STAT1; 100 means same as IL-6 alone; potentiation (% of control), % at 5.7 µM; 64% of 1,200 active;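 active = percent activation of the STAT3 luciferase reporter above a set limit taken from the earlier primary screen, cut at about 130% in these data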;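 also: 0% = background signal of medium plus substrate and 100% = median of IL-6 with DMSO wells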
NFkB act 2 – counter-screen for STAT3 activators: NF-kappaB activation | shares compounds with STAT3 act-1 | human cells, NF-kappaB reporter activation | activation (% of control), % at 5.7 µM | 11% of 1,200 active | AID 1309; in the data active = activation above about 120%;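 also: reporter induced by TNF-alpha stimulation; 100% = median of stimulated DMSO wells and 0% = no signal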
STAT1 act-2 – STAT1 activation in STAT3 activator counter-screen; shares compounds with STAT3 act-1; NIH 3T3 STAT1-luciferase reporter, IFN-gamma, luminescence; activation (% of control), % at 5.7 µM; 13% of 1,200 active;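 active = activation above the solvent-only control well mean plus 3 SD, set per screening run, cut at about 120% in these data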;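 also: 100% = IFN-gamma with DMSO median signal so 100% means no change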
* marks the source's active call; other numbers are inactive results; / = no result shown. This is a sample that favours compounds with a hit; in the whole collection about 4.3% have one here.

SMILES | STAT1 blocker | STAT3 blocker | STAT3 act-1 | STAT1 act-1 | STAT3 act-2 | NFkB act 2 | STAT1 act-2
O=C(/C=C/c1ccccc1[N+](=O)[O-])N1CCN(C(=O)c2ccco2)CC1 | -4.2 | -3.5 | 109.1 | 102.6 | / | / | /
O=C(N/N=C\c1ccccc1)c1ccccc1-n1cccc1 | -1.0 | -14.8 | 113.7 | 99.5 | / | / | /
O=C(CN1CCCCC1)Nc1ccc(S(=O)(=O)N2CCOCC2)cc1 | 1.4 | 0.8 | 96.8 | 98.7 | / | / | /
CSCCC(NS(=O)(=O)c1ccccc1F)C(=O)OCc1ccccc1Cl (stereo unspecified) | -5.4 | -1.9 | 103.7 | 104.8 | / | / | /
Cc1ccc(N)c2c1OCCC2=O | 16.5 | -48.4 | 136.9* | 85.3 | 137.5* | 108.3 | 89.9
COc1ccccc1NC(=S)NC(=O)c1ccc(Cn2cc(Br)cn2)cc1 | 5.2 | -4.5 | 102.4 | 95.2 | / | / | /
O=C(N/N=C/C=C/c1ccccc1[N+](=O)[O-])c1cccs1 | -9.7 | 3.6 | 93.6 | 108.8 | / | / | /
O=C(Nc1ccc(OC(F)(F)F)cc1)c1[nH]ncc1[N+](=O)[O-] | 5.3 | 11.0 | 92.6 | 93.5 | / | / | /
COc1ccc(NC(=O)CCC2CCCCC2)cc1S(=O)(=O)N1CCCCC1 | 7.5 | 8.8 | 96.8 | 93.2 | / | / | /
CCCn1c(N2CCN(CC(=O)c3c[nH]c4ccccc34)CC2)nc2c1c(=O)[nH]c(=O)n2C | 1.1 | -53.2 | 147.4* | 99.0 | 138.7* | 103.8 | 97.4
COc1ccc(-c2nc3scc(-c4ccccc4)n3n2)cc1 | 12.1 | -67.1 | 159.8* | 89.0 | 143.9* | 102.9 | 94.5
Cn1c(Sc2ccc(Cl)cc2)c(C=O)c2ccccc21 | 13.8 | -78.3 | 169.9* | 87.6 | 140.0* | 74.7 | 81.2
O=C(Nc1ccc(OCC(=O)N2CCOCC2)cc1)Nc1cccc(Cl)c1 | 0.4 | -3.5 | 105.0 | 97.9 | / | / | /
CCOC(=O)c1cccnc1SCc1cc(=O)n2ccccc2n1 | 1.8 | -40.5 | 138.2* | 98.4 | 129.1 | 103.0 | 96.1
CCCCOC(=O)Nc1ccc(C(N)=O)cc1 | -21.7 | -9.2 | 107.5 | 120.3 | / | / | /
Oc1ccccc1-c1cc(-c2cccc(F)c2)n[nH]1 | -10.1 | -50.8 | 145.4* | 109.3 | 154.9* | 139.7* | 110.7
CN(C)C(=O)COC(=O)/C=C/c1ccccc1[N+](=O)[O-] | 24.5 | -73.2 | 161.8* | 77.4 | 142.6* | 103.9 | 73.2
COc1ccc(CN2CCN(C(=O)c3ccc4nc(N5CCOCC5)sc4c3)CC2)c(OC)c1OC | 8.1 | 3.3 | 98.6 | 91.4 | / | / | /
CC(=O)OCC(=O)c1c[nH]c2ccccc12 | 3.9 | -19.2 | 116.5 | 95.4 | / | / | /
CC[N+](CC)(CC)CC(=O)Nc1ccc(SC(F)F)cc1 | 4.0 | 0.0 | 106.9 | 95.1 | / | / | /
N#Cc1cnn2ccc(-c3ccc4c(c3)CCC4)nc12 | -16.4 | 17.4 | 88.3 | 113.1 | / | / | /
COC(=O)C(C)NC(=O)c1ccc(C(C)(C)C)cc1 (stereo unspecified) | -23.2 | -5.0 | 106.6 | 120.8 | / | / | /
Cc1ccc(NC(=O)CC2Nc3ccccc3NC2=O)cc1Cl (stereo unspecified) | -6.8 | -46.5 | 137.8* | 106.1 | 109.1 | 110.1 | 108.7
Cc1nc(NCCNC(=O)c2ccco2)c2c(C)c(C)sc2n1 | 6.5 | 13.4 | 93.2 | 94.1 | / | / | /
O=C(Cc1cscn1)c1ccc(O)cc1O | -3.3 | -49.1 | 146.4* | 103.0 | 99.7 | 100.1 | 103.5
SMILES | STAT1 blocker | STAT3 blocker | STAT3 act-1 | STAT1 act-1 | STAT3 act-2 | NFkB act 2 | STAT1 act-2
Cc1ccc(S(=O)(=O)Nc2cc(C(C(=O)OC(C)C)C(=O)C(F)(F)F)c(O)c3ccccc23)c(C)c1 (stereo unspecified) | -2.7 | -44.7 | 138.2* | 102.5 | 109.9 | 101.5 | 102.5
CCn1c(CSc2ncccn2)nnc1SCC(=O)N1CCc2ccccc21 | 11.0 | -49.8 | 148.4* | 89.9 | 123.0 | 102.9 | 94.1
Cn1nccc1C(=O)N1CCc2c([nH]c3ccccc23)C1c1ccc(F)cc1 (stereo unspecified) | -1.3 | -8.2 | 109.0 | 99.5 | / | / | /
CCS(=O)(=O)Nc1ccc(-c2nc3cccnc3s2)cc1 | 11.7 | / | / | 88.2 | / | / | /
CCOC(=O)CC(=O)CSc1nc(-c2ccc3c(c2)OCO3)cc(C(F)(F)F)c1C#N | 8.1 | -33.5 | 139.7* | 92.7 | 117.7 | 98.3 | 92.9
CCn1c(NC(=O)c2cccs2)nc2ccccc21 | -6.5 | -45.4 | 145.8* | 105.9 | 131.4 | 105.5 | 107.2
Cc1nc([N+](=O)[O-])c(Br)n1Cc1ccc(Cl)c(Cl)c1 | 27.2 | -27.6 | 139.1* | 74.5 | 116.5 | 107.3 | 77.4
O=C1C(Cl)=C(N2CCN(c3ccccc3[N+](=O)[O-])CC2)C(=O)c2ccccc21 | -4.1 | -52.3 | 144.8* | 103.3 | 134.8* | 110.5 | 93.8
COc1ccc2oc(C(=O)OCC(=O)NC(=O)NC(C)C)c(C)c2c1 | -0.1 | 9.3 | 92.5 | 100.1 | / | / | /
COc1cc(OC)cc(-c2cc(NC(C)=O)n[nH]2)c1 | 1.8 | -2.3 | 102.0 | 99.2 | / | / | /
Cc1noc(C)c1CS(=O)(=O)c1ccc([N+](=O)[O-])cc1 | -3.9 | 1.8 | 103.5 | 101.5 | / | / | /
O=C(N/N=C/c1ccc(OCC(=O)N2CCCCC2)cc1)c1ccccc1O | 9.6 | -39.3 | 141.4* | 91.3 | 145.7* | 104.2 | 113.9
O=S(=O)(Nc1ccc(-c2nc3cccnc3s2)cc1)c1cccs1 | -13.7 | -5.3 | 108.3 | 112.4 | / | / | /
Clc1ccc2c(NCc3ccccn3)ncnc2c1 | -1.0 | -47.0 | 140.2* | 101.0 | 136.6* | 107.5 | 117.6
Cc1cc(C)c2c(N=NN3CCOCC3)[nH]nc2n1 | -6.7 | 8.5 | 93.1 | 105.9 | / | / | /
O=C(CN(Cc1ccccc1)C(=O)c1csnn1)NCc1ccccc1 | -5.5 | 7.7 | 96.9 | 104.8 | / | / | /
CCCC(=O)Nc1cccc(NC(=O)c2cccc([N+](=O)[O-])c2C)c1 | 6.6 | 6.2 | 96.6 | 94.1 | / | / | /
N#Cc1cc(NC(=O)c2ccc(F)cc2)c(=O)n2c1[nH]c1ccccc12 | 0.9 | 40.6 | 66.6 | 99.7 | / | / | /
Cc1cccc(C)c1NC(=O)CSc1nc(-c2ccco2)cc(C(F)(F)F)n1 | -0.7 | 8.7 | 93.9 | 101.6 | / | / | /
O=C(Oc1cc(=O)n2ccccc2n1)c1ccccc1 | -0.6 | -8.4 | 104.9 | 100.5 | / | / | /
Cc1ccc(C)c(/C(O)=C2/C(=O)C(=O)N(CCN3CCOCC3)C2c2ccc(C)o2)c1 (stereo unspecified) | 11.5 | -36.8 | 135.9* | 89.4 | 129.4 | 107.4 | 102.0
Cc1ccc(Nc2nc(-c3sc(NC(=O)c4cccc(Cl)c4)nc3C)cs2)cc1 | -10.3 | -70.1 | 156.3* | 109.2 | 112.6 | 109.6 | 112.7
CC(=O)Nc1c(C(=O)O)oc2ccc(Cl)cc12 | 6.4 | -40.5 | 140.1* | 94.1 | 125.5 | 101.5 | 90.3

High-throughput results from PubChem BioAssay.
